Assay results of several laboratories.
Lines come from different studies, so protocols differ.

Compound | test | test system | setting | quantity | value
CC(C)[C@H](N)C(=O)N[C@H](Cc1ccccc1)C(=O)N[C@@H](Cc1ccccc1)C(=O)N[C@H](CCCN)C(=O)N[C@H](C(=O)N[C@H](CCCNC(=N)N)C(=O)O)[C@@H](C)O | haemolysis | human | 100 µM | haemolysis | < 10%
C[C@]1(O)CCCN(c2nc(Nc3ccc(S(=O)(=O)N[C@H]4CC[C@H](CN5CCN(c6ccc(C7CCC(=O)NC7=O)c(F)c6)CC5)CC4)cc3F)ncc2C(F)(F)F)C1 (stereo partly shown) | – | rat, plasma | intravenous, 2 mg/kg | clearance | 6 mL/min/kg
CCCCCCCCNC(C)C(O)c1ccc(SC(C)C)cc1 (stereo not shown) | haemolysis | human | 50 µM, 3 h | haemolysis | > 18%
C[C@]1(O)CCCN(c2nc(Nc3ccc(S(=O)(=O)N[C@H]4CC[C@H](CN5CCN(c6ccc(C7CCC(=O)NC7=O)cc6F)CC5)CC4)cc3F)ncc2C(F)(F)F)C1 (stereo partly shown) | – | rat, plasma | intravenous, 2 mg/kg | clearance | 12 mL/min/kg
CCCc1nc2c(C)cc(-c3nc4ccccc4n3C)cc2n1Cc1ccc(-c2ccccc2C(=O)O)cc1 | – | male Sprague-Dawley rat, plasma | oral, 8 mg/kg, single dose | CL/F | 78 mL/min/kg
CO[C@H]1C[C@H](O[C@@H]2/C(C)=C/C[C@@H]3C[C@@H](C[C@]4(CC[C@H](C)[C@@H](C5CCCCC5)O4)O3)OC(=O)[C@@H]3C=C(C)/C(=N/O)[C@H]4OC/C(=C\C=C\[C@@H]2C)[C@]43O)O[C@@H](C)[C@@H]1O | haemolysis | human | 50 µM, 3 h | haemolysis | > 18%
CC(C)[C@@H]1NC(=O)[C@@H](CCCNC(=N)N)NC(=O)[C@H]([C@@H](C)O)NC(=O)[C@@H](CCCCN)NC(=O)[C@H](Cc2ccccc2)NC(=O)[C@@H](Cc2ccccc2)NC1=O | haemolysis | human | 100 µM | haemolysis | < 10%
C[C@]1(O)CCCN(c2nc(Nc3ccc(S(=O)(=O)N[C@@H]4CCN(CC5CCN(c6ccc(C7CCC(=O)NC7=O)cc6F)CC5)C[C@H]4F)cc3F)ncc2C(F)(F)F)C1 (stereo partly shown) | – | rat, plasma | intravenous, 2 mg/kg | clearance | 12 mL/min/kg
CC(C)[C@@H]1NC(=O)[C@@H](CCCNC(=N)N)NC(=O)[C@H]([C@@H](C)O)NC(=O)[C@@H](C)NC(=O)[C@H](Cc2ccccc2)NC(=O)[C@@H](Cc2ccccc2)NC1=O | haemolysis | human | 100 µM | haemolysis | < 10%
C[C@H]1Oc2cc(cnc2N)-c2c(nn(C)c2C#N)CN(C)C(=O)c2ccc(F)cc21 | – | male Sprague-Dawley rat, plasma | oral, 50 mg/kg, single dose | CL/F | 16.7 mL/min/kg
